Activity calls are given as the source filed them. The rule behind the calls is not given here.
Legend:
Human betaherpesvirus 5 [1] = test: Ratio of EC50 for Human cytomegalovirus T3019 expressing UL27 kinase with 218delC mutant gene to EC50 for Human cytomegalovirus T2211 expressing wild type UL27 gene; assay type: functional
How it was run: (§1)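 Each strain's maribavir EC50 comes from a 6-day SEAP yield reduction in human embryonic lung fibroblasts at MOI 0.01 to 0.02, fitted from supernatant chemiluminescence over at least 12 replicates on at least four dates. It is expressed relative to the EC50 of baseline strain T2211 assayed simultaneously on the same setup dates.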

Human betaherpesvirus 5 [2] = test: Ratio of EC50 for Human cytomegalovirus T2931 expressing UL27 kinase 301 to 311 deletion with frame shift mutation at 311 codon to EC50 for Human cytomegalovirus T2211 expressing wild type UL27 gene; assay type: functional; how it was run: as §1
Human betaherpesvirus 5 [3] = test: Antiviral activity against 0.01 to 0.02 MOI of Human cytomegalovirus T2899 expressing wild type UL97 kinase with N289D, D298G, N300G, P307L,V310A, D351N, I367V mutant gene assessed as growth inhibition at day 6 by SEAP yield reduction assay relative to control; assay type: functional, organism-based
Human betaherpesvirus 5 [4] = test: Antiviral activity against 0.01 to 0.02 MOI of Human cytomegalovirus T2867 expressing UL27 kinase with A269T mutant gene assessed as growth inhibition at day 6 by SEAP yield reduction assay relative to control; assay type: functional, organism-based
Human betaherpesvirus 5 [5] = test: Antiviral activity against 0.01 to 0.02 MOI of Human cytomegalovirus T2931 expressing UL27 kinase 301 to 311 deletion with frame shift mutation at 311 codon assessed as growth inhibition at day 6 by SEAP yield reduction assay relative to control; assay type: functional, organism-based
Human betaherpesvirus 5 [6] = test: Antiviral activity against 0.01 to 0.02 MOI of Human cytomegalovirus T2898 expressing UL27 kinase with W362stop gene N289D, D298G, N300G, P307L, V310A, D351N, I367V mutant gene assessed as growth inhibition at day 6 by SEAP yield reduction assay relative to control; assay type: functional, organism-based
Human betaherpesvirus 5 [7] = test: Antiviral activity against 0.01 to 0.02 MOI of Human cytomegalovirus T2266 harboring UL97 deletion of 537 through the end mutant gene assessed as growth inhibition at day 6 by SEAP yield reduction assay relative to control; assay type: functional, organism-based
Human betaherpesvirus 5 [8] = test: Antiviral activity against Human cytomegalovirus clinical isolate C076 harboring UL97 V353A mutant gene with UL27 del 301 to 311 codon by SEAP yield reduction assay relative to wild type; assay type: functional
Human betaherpesvirus 5 [9] = test: Antiviral activity against Human cytomegalovirus clinical T2294 harboring UL97 T409M mutant gene with UL27 W153R mutant gene by SEAP yield reduction assay relative to wild type; assay type: functional
Human betaherpesvirus 5 [10] = test: Antiviral activity against Human cytomegalovirus clinical T2294 harboring UL97 T409 mutant gene with UL27 E22stop mutant gene by SEAP yield reduction assay relative to wild type; assay type: functional
Human betaherpesvirus 5 [11] = test: Antiviral activity against Human cytomegalovirus clinical T2294 harboring UL97 T409 mutant gene with UL27 V353E mutant gene by SEAP yield reduction assay relative to wild type; assay type: functional
Human betaherpesvirus 5 [12] = test: Antiviral activity against Human cytomegalovirus T2211 expressing wild type UL27 kinase by SEAP yield reduction assay; assay type: functional, organism-based; settings: Human betaherpesvirus 5, T2211
How it was run: (§2)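 Cell-free virus was put on 6-day-old human embryonic lung fibroblast monolayers at MOI 0.01 to 0.02 and cultured 6 days across a maribavir range (six wells per assay). Supernatant SEAP was read by chemiluminescent substrate, and EC50 was derived by curve fitting. Values are the mean and standard error of at least 12 replicates over at least four dates. T2211 was run alongside on every date.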

Human betaherpesvirus 5 [13] = test: Antiviral activity against Human cytomegalovirus T2899 expressing wild type UL27 kinase with N289D, D298G, N300G, P307L,V310A, D351N, I367V mutant gene by SEAP yield reduction assay; assay type: functional, organism-based; settings: Human betaherpesvirus 5, T2899; how it was run: as §2
Human betaherpesvirus 5 [14] = test: Antiviral activity against Human cytomegalovirus T2890 expressing UL97 kinase with V353A mutant gene by SEAP yield reduction assay; assay type: functional, organism-based; settings: Human betaherpesvirus 5, T2890; how it was run: as §2
Human betaherpesvirus 5 [15] = test: Antiviral activity against Human cytomegalovirus T2981 expressing UL27 kinase with W153R mutant gene by SEAP yield reduction assay; assay type: functional, organism-based; settings: Human betaherpesvirus 5, T2981; how it was run: as §2
Human betaherpesvirus 5 [16] = test: Antiviral activity against Human cytomegalovirus T2767 expressing UL27 kinase with L193Fmutant gene by SEAP yield reduction assay; assay type: functional, organism-based; settings: Human betaherpesvirus 5, T2767; how it was run: as §2
Human betaherpesvirus 5 [17] = test: Antiviral activity against Human cytomegalovirus T2867 expressing UL27 kinase with A269T mutant gene by SEAP yield reduction assay; assay type: functional, organism-based; settings: Human betaherpesvirus 5, T2867; how it was run: as §2
Human betaherpesvirus 5 [18] = test: Antiviral activity against Human cytomegalovirus T3053 expressing UL27 kinase with V353E mutant gene by SEAP yield reduction assay; assay type: functional, organism-based; settings: Human betaherpesvirus 5, T3053; how it was run: as §2
Human betaherpesvirus 5 [19] = test: Antiviral activity against Human cytomegalovirus T3037 expressing UL27 kinase with L426F mutant gene by SEAP yield reduction assay; assay type: functional, organism-based; settings: Human betaherpesvirus 5, T3037; how it was run: as §2
Human betaherpesvirus 5 [20] = test: Antiviral activity against Human cytomegalovirus T3020 expressing UL27 kinase with E22stop gene by SEAP yield reduction assay; assay type: functional, organism-based; settings: Human betaherpesvirus 5, T3020; how it was run: as §2
Human betaherpesvirus 5 [21] = test: Antiviral activity against Human cytomegalovirus T2898 expressing UL27 kinase with W362stop gene N289D, D298G, N300G, P307L, V310A, D351N, I367V mutant gene by SEAP yield reduction assay; assay type: functional, organism-based; settings: Human betaherpesvirus 5, T2898; how it was run: as §2
Human betaherpesvirus 5 [22] = test: Antiviral activity against Human cytomegalovirus T3019 expressing UL27 kinase with 218delC mutant gene by SEAP yield reduction assay; assay type: functional, organism-based; settings: Human betaherpesvirus 5, T3019; how it was run: as §2
Human betaherpesvirus 5 [23] = test: Antiviral activity against Human cytomegalovirus T2931 expressing UL27 kinase 301 to 311 deletion with frame shift mutation at 311 codon by SEAP yield reduction assay; assay type: functional, organism-based; settings: Human betaherpesvirus 5, T2931; how it was run: as §2
Human betaherpesvirus 5 [24] = test: Ratio of EC50 for Human cytomegalovirus T2899 expressing wild type UL27 kinase with N289D, D298G, N300G, P307L,V310A, D351N, I367V mutant gene to EC50 for Human cytomegalovirus T2211 expressing wild type UL27 gene; assay type: functional; how it was run: as §1
Human betaherpesvirus 5 [25] = test: Ratio of EC50 for Human cytomegalovirus T2890 expressing UL97 kinase with V353A mutant gene to EC50 for Human cytomegalovirus T2211 expressing wild type UL27 gene; assay type: functional; how it was run: as §1
Human betaherpesvirus 5 [26] = test: Ratio of EC50 for Human cytomegalovirus T2981 expressing UL27 kinase with W153R mutant gene to EC50 for Human cytomegalovirus T2211 expressing wild type UL27 gene; assay type: functional; how it was run: as §1
Human betaherpesvirus 5 [27] = test: Ratio of EC50 for Human cytomegalovirus T2767 expressing UL27 kinase with L193Fmutant gene to EC50 for Human cytomegalovirus T2211 expressing wild type UL27 gene; assay type: functional; how it was run: as §1
Human betaherpesvirus 5 [28] = test: Ratio of EC50 for Human cytomegalovirus T2867 expressing UL27 kinase with A269T mutant gene to EC50 for Human cytomegalovirus T2211 expressing wild type UL27 gene; assay type: functional; how it was run: as §1
Human betaherpesvirus 5 [29] = test: Ratio of EC50 for Human cytomegalovirus T3053 expressing UL27 kinase with V353E mutant gene to EC50 for Human cytomegalovirus T2211 expressing wild type UL27 gene; assay type: functional; how it was run: as §1
Human betaherpesvirus 5 [30] = test: Ratio of EC50 for Human cytomegalovirus T3037 expressing UL27 kinase with L426F mutant gene to EC50 for Human cytomegalovirus T2211 expressing wild type UL27 gene; assay type: functional; how it was run: as §1
Human betaherpesvirus 5 [31] = test: Ratio of EC50 for Human cytomegalovirus T3020 expressing UL27 kinase with E22stop gene to EC50 for Human cytomegalovirus T2211 expressing wild type UL27 gene; assay type: functional; how it was run: as §1
Human betaherpesvirus 5 [32] = test: Ratio of EC50 for Human cytomegalovirus T2898 expressing UL27 kinase with W362stop gene N289D, D298G, N300G, P307L, V310A, D351N, I367V mutant gene to EC50 for Human cytomegalovirus T2211 expressing wild type UL27 gene; assay type: functional; how it was run: as §1

Compound: CC(C)Nc1nc2cc(Cl)c(Cl)cc2n1[C@H]1O[C@@H](CO)[C@H](O)[C@@H]1O [MARIBAVIR]
- Ratio EC50 (Human betaherpesvirus 5 [1]): 2.5
- Ratio EC50 (Human betaherpesvirus 5 [2]): 3.1
- inhibition (Human betaherpesvirus 5 [3]): Active
- inhibition (Human betaherpesvirus 5 [4]): Active
- inhibition (Human betaherpesvirus 5 [5]): Active
- inhibition (Human betaherpesvirus 5 [6]): Active
- inhibition (Human betaherpesvirus 5 [7]): Active
- fold change (FC) (Human betaherpesvirus 5 [8]): 15
- fold change (FC) (Human betaherpesvirus 5 [9]): 15
- fold change (FC) (Human betaherpesvirus 5 [10]): 15
- fold change (FC) (Human betaherpesvirus 5 [11]): 15
- EC50 (Human betaherpesvirus 5 [12]): 0.095 µM
- EC50 (Human betaherpesvirus 5 [13]): 0.084 µM
- EC50 (Human betaherpesvirus 5 [14]): 1.48 µM
- EC50 (Human betaherpesvirus 5 [15]): 0.16 µM
- EC50 (Human betaherpesvirus 5 [16]): 0.24 µM
- EC50 (Human betaherpesvirus 5 [17]): 0.19 µM
- EC50 (Human betaherpesvirus 5 [18]): 0.2 µM
- EC50 (Human betaherpesvirus 5 [19]): 0.21 µM
- EC50 (Human betaherpesvirus 5 [20]): 0.19 µM
- EC50 (Human betaherpesvirus 5 [21]): 0.21 µM
- EC50 (Human betaherpesvirus 5 [22]): 0.23 µM
- EC50 (Human betaherpesvirus 5 [23]): 0.29 µM
- Ratio EC50 (Human betaherpesvirus 5 [24]): 0.9
- Ratio EC50 (Human betaherpesvirus 5 [25]): 16
- Ratio EC50 (Human betaherpesvirus 5 [26]): 1.7
- Ratio EC50 (Human betaherpesvirus 5 [27]): 2.6
- Ratio EC50 (Human betaherpesvirus 5 [28]): 2
- Ratio EC50 (Human betaherpesvirus 5 [29]): 2.1
- Ratio EC50 (Human betaherpesvirus 5 [30]): 2.2
- Ratio EC50 (Human betaherpesvirus 5 [31]): 2
- Ratio EC50 (Human betaherpesvirus 5 [32]): 2.2

Reference: ChEMBL document CHEMBL1629581, “Diverse cytomegalovirus UL27 mutations adapt to loss of viral UL97 kinase activity under maribavir” (Antimicrob Agents Chemother, 2009)
